From ChEMBL document CHEMBL5149989, “Interplay among Conformation, Intramolecular Hydrogen Bonds, and Chameleonicity in the Membrane Permeability and Cyclophilin A Binding of Macrocyclic Peptide Cyclosporin O Derivatives” (J Med Chem, 2021)
Non-standard residues stand in square brackets, D forms with d. Residues, ends and D or L forms follow the SMILES beside them. NMeL = CN[C@@H](CC(C)C)C(=O)O; NMeV = CN[C@H](C(=O)O)C(C)C; Nva = CCC[C@H](N)C(=O)O; Sar = CNCC(=O)O

Experiments:
[1] = Permeability in PBS buffer measured after 18 hrs by PAMPA based LC-MS analysis; format: ADME; details: read-out: permeability
[2] = Effective permeability in PBS buffer assessed as mass retention measured after 18 hrs by PAMPA based LC-MS analysis; format: ADME
[3] = Permeability across apical to basal side in human Caco-2 cells measured at 0.5 to 2 hrs by LC-MS analysis; format: ADME, cell-based; details: time 0.5-2 hrs; for Papp A→B: read-out: permeability
[4] = Permeability across apical to basal side in human Caco-2 cells assessed as drug recovery measured at 0.5 to 2 hrs by LC-MS analysis relative to control; format: ADME, cell-based; details: time 0.5-2 hrs, read-out: Drug recovery
[5] = Permeability across basal to apical side in human Caco-2 cells measured at 0.5 to 2 hrs by LC-MS analysis; format: ADME, cell-based; details: time 0.5-2 hrs, read-out: permeability
[6] = Permeability across basal to apical side in human Caco-2 cells assessed as drug recovery measured at 0.5 to 2 hrs by LC-MS analysis relative to control; format: ADME, cell-based; details: time 0.5-2 hrs, read-out: Drug recovery
[7] = Permeability across apical to basal side in human Caco-2 cells preincubated with verapamil for 30 mins followed by compound addition measured at 0.5 to 2 hrs by LC-MS analysis; format: ADME, cell-based; details: Caco-2, with verapamil (concentration not stated), time 0.5-2 hrs, read-out: permeability
[8] = Permeability across apical to basal side in human Caco-2 cells assessed as drug recovery preincubated with verapamil for 30 mins followed by compound addition measured at 0.5 to 2 hrs by LC-MS analysis relative to control; format: ADME, cell-based; details: for recovery: Caco-2, with verapamil (concentration not stated), time 1-2.5 hrs, read-out: Drug recovery
[9] = target: Peptidyl-prolyl cis-trans isomerase A (Homo sapiens, UniProt P62937); assay: Binding affinity to CypA (unknown origin) assessed as inhibition constant by isomer specific proteolysis assay
[10] = Tmax in ICR mouse at 20 mg/kg, po measured after 0.25 to 24 hrs by LC-MS/MS analysis; format: ADME, organism-based; details: in vivo, time 0.25-24 hrs
[11] = AUCinfinity in ICR mouse at 20 mg/kg, po measured after 0.25 to 24 hrs by LC-MS/MS analysis; format: ADME, organism-based; design: dose 20 mg/kg, time upper 24 hrs, time lower 0.25 hrs, route po; details: in vivo
[12] = Cmax in ICR mouse at 20 mg/kg, po measured after 0.25 to 24 hrs by LC-MS/MS analysis; format: ADME, organism-based; design: time upper 24 hrs, time lower 0.25 hrs, dose 20 mg/kg, route po; details: in vivo
[13] = Clearance in ICR mouse at 20 mg/kg, po measured after 0.25 to 24 hrs by LC-MS/MS analysis; format: ADME, organism-based; details: in vivo, time 0.25-24 hrs
Outline: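 Male ICR mice (9 weeks, 33−37 g) given 20 mg/kg (10 mL/kg) by oral gavage. Plasma obtained by centrifugation at 4 °C, protein-precipitated with 4 volumes acetonitrile, and analysed by LC-MS/MS.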

[14] = Apparent volume of distribution in ICR mouse at 20 mg/kg, po measured after 0.25 to 24 hrs by LC-MS/MS analysis; format: ADME, organism-based; details: in vivo, time 0.25-24 hrs
[15] = Half life in ICR mouse at 20 mg/kg, po measured after 0.25 to 24 hrs by LC-MS/MS analysis; format: ADME, organism-based; details: in vivo, time 0.25-24 hrs
[16] = Oral bioavailability in ICR mouse at 20 mg/kg measured after 0.25 to 24 hrs by LC-MS/MS analysis; format: ADME, organism-based; details: in vivo, time 0.25-24 hrs
Outline: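 Male ICR mice received 5 mg/kg iv via tail vein or 20 mg/kg po by gavage. Plasma was sampled serially up to 24 h via the saphenous vein, acetonitrile-precipitated and quantified by LC-MS/MS. F was derived from the po and iv AUC∞ values.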

[17] = Ratio of drug level in brain to plasma in ICR mouse plasma at 1 uM preincubated for 10 mins followed by compound addition measured after 60 mins by LC-MS/MS analysis; format: ADME, cell-free; details: read-out: BPR
[18] = Potency index, ratio of cyclosporin A BPR to test compound BPR for drug level in ICR mouse at 1 uM; format: ADME; details: in vivo
[19] = Half life in ICR mouse at 5 mg/kg, iv measured after 0.08 to 24 hrs by LC-MS/MS analysis; details: in vivo
[20] = AUCinfinity in ICR mouse at 5 mg/kg, iv measured after 0.08 to 24 hrs by LC-MS/MS analysis; details: in vivo
[21] = Volume of distribution at steady state in ICR mouse at 5 mg/kg, iv measured after 0.08 to 24 hrs by LC-MS/MS analysis; details: in vivo, read-out: Vdss

Chain of Peptidyl-prolyl cis-trans isomerase A (P62937 whole entry): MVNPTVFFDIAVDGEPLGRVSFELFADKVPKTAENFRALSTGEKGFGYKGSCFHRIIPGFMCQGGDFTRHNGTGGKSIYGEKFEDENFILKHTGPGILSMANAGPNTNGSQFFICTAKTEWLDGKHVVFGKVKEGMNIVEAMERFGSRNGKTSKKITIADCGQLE

| Compound | Papp at 18 h [1] [×10⁻⁶ cm/s] | Activity [2] [%] | Papp A→B [3] [×10⁻⁶ cm/s] | recovery [4] [%] | Papp B→A [5] [×10⁻⁶ cm/s] | recovery [6] [%] | Papp A→B [7] [×10⁻⁶ cm/s] | recovery [8] [%] | Ki [9] [µM] | other results |
| --- | --- | --- | --- | --- | --- | --- | --- | --- | --- | --- |
| CCC[C@@H]1NC(=O)[C@H](CC(C)C)N(C)C(=O)[C@H](CC(C)C)N(C)C(=O)[C@H](CC(C)C)N(C)C(=O)[C@H](CC(C)C)N(C)C(=O)[C@@H](C)NC(=O)[C@H](C)NC(=O)[C@H](CC(C)C)N(C)C(=O)[C@H](C(C)C)NC(=O)[C@H](CC(C)C)N(C)C(=O)CN(C)C1=O | 0.06 | 74 | 0.07 | 66 | 0.61 | 65 | 0.34 | 107 | > 20 | – |
| CCC[C@@H]1NC(=O)[C@H](CC(C)C)N(C)C(=O)[C@H](C(C)C)N(C)C(=O)[C@H](CC(C)C)N(C)C(=O)[C@H](CC(C)C)N(C)C(=O)[C@@H](C)NC(=O)[C@H](C)NC(=O)[C@H](CC(C)C)N(C)C(=O)[C@H](C(C)C)NC(=O)[C@H](CC(C)C)N(C)C(=O)CN(C)C1=O (cyclo(A[dA][NMeL][NMeL][NMeV][NMeL][Nva][Sar][NMeL]V[NMeL])) | 0.29 | 84 | – | 82 | 2.88 | 82 | 0.69 | – | 2.3 | permeability [3]: 0.29 10^-6 cm/s; Drug recovery ([8]; caco-2, time 1-2.5 hrs): 123%; Tmax [10]: 0.8 h; AUC [11]: 4080 ng·h/mL; Cmax [12]: 1600 ng/mL; CL/F [13]: 82 mL/min/kg; Vz [14]: 22.2 L/kg; half-life [15]: 3.1 h; F [16]: 12%; Kp at 1 h, 1 µM [17]: 0.62; Ratio [18]: 5; half-life [19]: 4.8 h; AUC [20]: 8500 ng·h/mL; Vd [21]: 4 L/kg |
| CC(C)NCC(O)COc1ccc(CC(N)=O)cc1 (configuration not stated) [ATENOLOL] | – | – | – | 88 | – | 85 | – | 78 | – | – |
| CC(C)NCC(O)COc1cccc2ccccc12 (configuration not stated) [PROPRANOLOL] | – | – | 20 | – | – | – | – | – | – | – |

More lines, main results first:

| Papp at 18 h [1] [×10⁻⁶ cm/s] | Activity [2] [%] | Papp A→B [3] [×10⁻⁶ cm/s] | recovery [4] [%] | Papp B→A [5] [×10⁻⁶ cm/s] | recovery [6] [%] | Papp A→B [7] [×10⁻⁶ cm/s] | recovery [8] [%] | Ki [9] [µM] | Compound | other results |
| --- | --- | --- | --- | --- | --- | --- | --- | --- | --- | --- |
| < 0.004 | 60 | 0.05 | 76 | 5.17 | 88 | 0.07 | 112 | 3 | CCC[C@@H]1NC(=O)[C@H](CC(C)C)N(C)C(=O)[C@H](C(C)C)N(C)C(=O)[C@H](CC(C)C)N(C)C(=O)[C@H](CC(C)C)N(C)C(=O)[C@@H](C)NC(=O)[C@H](CCC(N)=O)NC(=O)[C@H](CC(C)C)N(C)C(=O)[C@H](C(C)C)NC(=O)[C@H](CC(C)C)N(C)C(=O)CN(C)C1=O | – |
| < 0.009 | 75 | 0.12 | 89 | 8.6 | 87 | 0.18 | 110 | > 20 | CCC[C@@H]1NC(=O)[C@H](CC(C)C)N(C)C(=O)[C@H](CC(C)C)N(C)C(=O)[C@H](CC(C)C)N(C)C(=O)[C@H](CC(C)C)N(C)C(=O)[C@@H](C)NC(=O)[C@H](CCC(N)=O)NC(=O)[C@H](CC(C)C)N(C)C(=O)[C@H](C(C)C)NC(=O)[C@H](CC(C)C)N(C)C(=O)CN(C)C1=O (cyclo([NMeL][NMeL][NMeL][NMeL][Nva][Sar][NMeL]V[NMeL]Q[dA])) | – |
